Assay results pooled from the literature.
Each line is one published result; the experiments were not run side by side.
Target: Tyrosine-protein kinase Srms (SRMS, Homo sapiens, UniProt Q9H3Y6)

Structure (SMILES)	test	setting	remaining binding [%]
C[C@@H](c1ccc(-n2cnc3c(N)ncnc32)cc1)N1CCc2nn(C)c(Cc3ccccc3)c2C1=O	binding, competition with immobilised ligand	0.1 µM	44
O=C(Nc1c[nH]nc1C(=O)NC1CCNCC1)c1cc(F)cc(F)c1	binding, competition with immobilised ligand	1 µM	84
CN(c1nccc(-c2cnn3ncccc23)n1)C1CC1	binding	1 µM	100
FC(F)(F)Oc1cccc(-c2cnc3ccc(-c4ccncc4)nn23)c1	cell-free assay, competition with immobilised ligand	5 µM	65
c1cncc(-c2cccc(Nc3nccc(NC4CCCCC4)n3)c2)c1	binding, competition with immobilised ligand	10 µM	71
CC1CCCN1c1nccc(-c2cnn3ncccc23)n1 (stereo not shown)	binding	1 µM	100
O=C(c1ccc(Nc2ncc(Cl)c(-c3cc4ccccc4s3)n2)cc1)N1CCC(N2CCCC2)CC1	binding, competition with immobilised ligand	1 µM	81
O=C(Nc1cccnn1)N1CCC(=Cc2cccc(Oc3ccc(C(F)(F)F)cn3)c2)CC1	cell-free assay, competition with immobilised ligand	1 µM	95
F[C@@H]1CCN(c2nccc(-c3cnn4ncccc34)n2)C1	binding	1 µM	100
COc1cnc(Nc2cccc(S(N)(=O)=O)c2)nc1N1CCN(c2ccccc2)C(=O)C1	binding, competition with immobilised ligand	1 µM	90
O=C(NCCCN1CCOCC1)c1ccc(Nc2ncc(Cl)c(-c3ccc(Cl)s3)n2)cc1	binding, competition with immobilised ligand	1 µM	99
CCOCCn1cc(C(=O)Nc2ccc(-n3nc(-c4cccnc4)cc3C(F)(F)F)cn2)ccc1=O	cell-free assay, competition with immobilised ligand	1 µM	79
CN(C)c1nccc(-c2cnn3ncccc23)n1	binding	1 µM	64
O=C(NS(=O)(=O)c1ccc(NCC2CCOCC2)c([N+](=O)[O-])c1)c1ccc(N2CCN(Cc3ccc(C(F)(F)F)cc3-c3ccc(Cl)cc3)CC2)cc1Oc1cnc2[nH]ccc2c1	cell-free assay, competition with immobilised ligand	1 µM	79
CN(C)c1ncc(F)c(-c2cnn3ncccc23)n1	binding	1 µM	81
O=C(c1ccc(Nc2nccc(-c3cc4ccccc4s3)n2)cc1)N1CCC(N2CCCC2)CC1	binding, competition with immobilised ligand	1 µM	73
CSc1cccnc1N1CCN(Cc2nc3ccccc3[nH]2)CC1	cell-free assay, competition with immobilised ligand	1 µM	100
c1cnn2ncc(-c3ccnc(N4CCC45COC5)n3)c2c1	binding	1 µM	70
O=C(Nc1cccnn1)N1CC(C/C=C/c2cncc(Oc3ccc(C(F)(F)F)cn3)n2)C1	cell-free assay, competition with immobilised ligand	1 µM	67
N[C@H]1CCN(c2nccc(-c3cnn4ncccc34)n2)C1	binding	1 µM	88
CCC(=N\O)/C(C)=C/c1ccc(F)cc1	cell-free assay, competition with immobilised ligand	1 µM	76
C=CC(=O)N1CCC(C(=O)NCC(=O)N2CCN(c3nc(-c4cnc(N)nc4C(F)F)nc(N4CCOCC4)n3)CC2)CC1	binding, competition with immobilised ligand	1 µM	72
